From the EternaBench riboswitch data come the findings set out here.

The subject of the series is MS2 coat protein. Put plainly: apparent Kd, MS2 coat protein; higher = weaker binding; RNA-MaP array; FMN 200 µM where present. A digest of the protocol:
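Apparent Kd: the median of filtered binding-curve fits from single clusters. Designs were transcribed on Illumina sequencing-chip clusters by stalled E. coli RNA polymerase and titrated with SNAP-549-labelled MS2 coat protein from 0.7 or 1.5 nM, doubling to 3 µM, in 100 mM Tris-HCl pH 7.5, 80 mM KCl, 4 mM MgCl2, BSA, DTT, yeast tRNA and Tween-20. Each series ran without and then with constant ligand, and green signal was normalised to red-channel RNA signal and control-cluster median Fmax.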

Where [1] appears, read: designed as: OFF switch for flavin mononucleotide, no ligand.
Where [2] appears, read: ligand present: flavin mononucleotide, designed as: OFF switch for flavin mononucleotide.
The mark [3] stands for this setting: designed as: ON switch for flavin mononucleotide, no ligand.
Setting [4] is: ligand present: flavin mononucleotide, designed as: ON switch for flavin mononucleotide.

Broadly, the apparent Kd is the concentration giving half-maximal binding under the conditions of the assay. “UCUCAACAUGAGGAUCACCCAUGUGAGGAUAUGAUGCAGCAGUGGUCUACGCUGUGCAUCAGAAGGCACAUGUG”: the “apparent Kd” value under setting [1] is 137 nM and the “apparent Kd” value under setting [2] stood at 48.2 nM.

With “GCCUUACCGGUCAGGAUAUACAUUUGUUACUCCUUGUAGAAGGGACAUGAGGAUCACCCAUGUACAUUACAUUC”, the “apparent Kd” value is, setting by setting: under setting [1], 19.4 nM; under setting [2], 20.4 nM.

With “GUACGCUCAGGAUAUCAAGGGCUGUACAUGAGGAUCACCCAUGUUAUCUUGGUGUCAGCGUGAGAAGGGAGGGAAA”, the “apparent Kd” value reads like this: under setting [1], 26 nM; under setting [2], 32.7 nM.

For the sequence “AAAGGACAUGAGGAUCACCCAUGUCAGGAUAUCGCUUUAGGACAUACCCAUUAACCUGCGAGAAGGGACGGUGA”, the “apparent Kd” value under setting [1] came out at 32.8 nM and the “apparent Kd” value under setting [2] was 44.6 nM.

Turning to “CACAUGUGAGGAUAUGUAAUAAAGGCGACGCGGGUCGCCCGACAGAAGGCACAUGAGGAUCACCCAUGUGAUGA”, the “apparent Kd” value came out at 37 nM under setting [1] and 98 nM under setting [2].

For “CCACGUCACAUGAACAUGAGGAUCACCCAUGUAACUAGACAUGAGGAUAUGGAUCCUAAUUGGAUCCAGAAGGCAUGGACGUGG”, the “apparent Kd” value runs as follows: under setting [3], 168 nM; under setting [4], 29.2 nM.

In the case of “UUGCAGUGCGGGUAGGAUAUGUAGGGUGGUACAUGAGGAUCACCCAUGUGUCCACCCUUCGACCGGCAGAAGGGCCUAUCACUGC”, the “apparent Kd” value reads like this: under setting [3], 17.1 nM; under setting [4], 15.6 nM.

Turning to “UAGCGGUAGGGAGGAUAUGCGAAAGGAAGGCCCGCAGAAGGCCUUACAUGAGGAUCACCCAUGUAGGAUGCCUGGGUGGUGCCC”, the “apparent Kd” value by setting is: under setting [1], 14.5 nM; under setting [2], 26.4 nM.

As for “AAUAUAAAGAGCUGGACCUUAAUAACAUGAGGAUCACCCAUGUAGGAUAUCAGCACGAUAAGUGCUGAGAAGGACAUCCAGCUC”, the “apparent Kd” value was 14.4 nM under setting [1] and 15.1 nM under setting [2].

Regarding “CCGGAUACGGGUAGCCUGACAUGAGGAUCACCCAUGUGAUCCAAGGAUAUGGAUCCUAAUUGGAUCCAGAAGGUGGUUGGCUAC”, the “apparent Kd” value by setting is: under setting [3], 682 nM; under setting [4], 369 nM.

On to “CGAUGUUAUGUCAGGAUAUACAUUGCGAAAGCAAUGUAGAAGGGACAUGAGGAUCACCCAUGUCCUAACCAUCG”, for which the “apparent Kd” value reads like this: under setting [1], 13.1 nM; under setting [2], 17.1 nM.

Regarding “AUAAUAGAGUCAGGAUAUGGACAUGAGGAUCACCCAUGUGCAGGGAUCCUCCCAGAAGGGACAUCUAAACAAAAGGCGCUAUCC”, the “apparent Kd” value under setting [1] stood at 307 nM and the “apparent Kd” value under setting [2] was found to be 147 nM.

Turning to “CCUCUGUAAGGAUAUACGGAGACGGCUGGAAUCAGUGGAAAGUAGAAGGUACAUGAGGAUCACCCAUGUGAGAC”, the “apparent Kd” value came out at 21.1 nM under setting [1] and 66.2 nM under setting [2].

As for “UGUUGUUCAGGAUAUGGUGUGUUAUACAUGAGGAUCACCCAUGUGGGUCCUGGUUUGGCCUCAGAAGGGAAUGUUG”, the “apparent Kd” value under setting [1] came to 750 nM and the “apparent Kd” value under setting [2] turned out to be 537 nM.

With “AUGACGGCAGGAUAUACAUGAGGAUCACCCAUGUAAAUUUUUCGUUUACCUUGACCGUGUAGAAGGGCCCAACC”, the “apparent Kd” value by setting is: under setting [1], 14.5 nM; under setting [2], 16.1 nM.

Consider “AGCUGUGGCCGAGGAUAUCUGAACCUUCAAACCGAAAUAUAAUCGGACAUGAGGAUCACCCAUGUAGAGAAGGCGGUCUCAGCA”, for which the “apparent Kd” value by setting is: under setting [1], 12 nM; under setting [2], 22.6 nM.

For “ACGUUUUAUGCAGGAUAUUGAAAUAUAUUUAAACAAGAAGGGCAAUACAUGAGGAUCACCCAUGUCAGCAUGGUAUUUAAGUUC”, the “apparent Kd” value is 43.9 nM under setting [1] and 45.4 nM under setting [2].

In the case of “GUAAACGAUCAGGAUAUAUCAAAUAAUAGCUUGAUAGAAGGGAUCACAUGAGGAUCACCCAUGUGAUCUUCUUU”, the “apparent Kd” value under setting [1] worked out at 13.6 nM and the “apparent Kd” value under setting [2] was 14.8 nM.

In the case of “AUAUUCAGAGGAUAUGCGCAUAGAUAAGACUUUUUUUCUUAACAUGAGGAUCACCCAUGUAGAAGGCUGUAAUA”, the “apparent Kd” value is, setting by setting: under setting [1], 20.1 nM; under setting [2], 17.5 nM.

As to “AAUAGAAAGAUUAAUAUGAUUACAUGAGGAUCACCCAUGUAUAAGGAUAUCGACGUCAAUGACGUCGAGAAGGUAUACAUAAUA”, the “apparent Kd” value under setting [1] turned out to be 15.7 nM and the “apparent Kd” value under setting [2] was 34 nM.

Regarding “AGGUAAACCACAGGAUAUGGCUAGCAUAGCUAGCCAGAAGGGUGGUCGUAACCAUGUAAAUACAUGAGGAUCACCCAUGUAUCC”, the “apparent Kd” value is, setting by setting: under setting [3], 89.8 nM; under setting [4], 36 nM.

For “CCAGCGUAUGUGAGGAUAUGCUGGUCCUUGGAUCAGCAGAAGGCACAUGAGGAUCACCCAUGUGAGAGCGUUGG”, the “apparent Kd” value by setting is: under setting [1], 25.7 nM; under setting [2], 197 nM.

Regarding “CUCCUGCGAGGAUAUACAUAGUGACGUCUGUUUGGUCUUAAACAUGAGGAUCACCCAUGUAGAAGGUGCGUCAC”, the “apparent Kd” value reads like this: under setting [1], 17.5 nM; under setting [2], 16.9 nM.

With “CCAGAUAUGUGAGGAUAUAGAGUGGAAUACACUCUAGAAGGUAUGUGAGAACAUGAGGAUCACCCAUGUCAUUGAUUAUCUGGA”, the “apparent Kd” value by setting is: under setting [3], 24.7 nM; under setting [4], 24.6 nM.

In the case of “GCGUGAAAUGUAGGAUAUGACACAGGAAACUGGUCAGAAGGACAUGAGGAUCACCCAUGUAAUAAGUUCAAGAAUAACACAUGC”, the “apparent Kd” value runs as follows: under setting [1], 33.1 nM; under setting [2], 75.5 nM.

For the sequence “UCUACAUAGAUUCAUCAAUACAGUAAGGAUAUGAGAUACAUGAGGAUCACCCAUGUGCAUGUGGAUUAGAAGGUACAAUUAACU”, the “apparent Kd” value by setting is: under setting [1], 16.8 nM; under setting [2], 14.9 nM.

In the case of “UCGUUGUCAGGAUAUCGUGUAUUCAACUUUAGUUUUAUAUUCGAGAAGGGACAUGAGGAUCACCCAUGUUACGU”, the “apparent Kd” value reads like this: under setting [1], 133 nM; under setting [2], 257 nM.

For “AGCCAACAUGAGGAUCACCCAUGUCUACAGGAUUAAGGAUAUGGGCAGGGCUUCCCUGCACUAGAAGGUGAUCGAA”, the “apparent Kd” value came out at 153 nM under setting [3] and 214 nM under setting [4].

For the sequence “AGAAAGGCAGGAUAUACAUGAGGAUCACCCAUGUUAAGAGUGACGGAAACGUCACGAAGUAGAAGGGCCAAGAA”, the “apparent Kd” value turned out to be 21.1 nM under setting [1] and 18.7 nM under setting [2].

With “AAUAACAGAGGAUAUACUAUUUUAUGUGUUUGUUAUUUUAAACAUGAGGAUCACCCAUGUAGAAGGCUGAGUAA”, the “apparent Kd” value worked out at 26.7 nM under setting [1] and 26.9 nM under setting [2].

For “CAGGUAGACUGAGGAUAUACAAUAAACAGCUAGUCUAUCUAGCUGCUCACAUGAGGAUCACCCAUGUAGAAGGCAGUCUGCCUG”, the “apparent Kd” value turned out to be 18.7 nM under setting [1] and 45.1 nM under setting [2].

Take “AGAGAUACGCUCGUCGGACACCGACAUGAGGAUCACCCAUGUAGAAGGCGAUGCGCAACUCGCAUUGAGGAUAUAUAAUGCAGC”: the “apparent Kd” value under setting [1] was found to be 6 nM and the “apparent Kd” value under setting [2] came to 5.74 nM.

“GAGUCUCUAUUAGAACCGAUACGAACAUGAGGAUCACCCAUGUAGGAUAUGCUAAAAGUUGUGUUGCAGAAGGACAUUUAAAGC”: the “apparent Kd” value under setting [1] worked out at 10.6 nM and the “apparent Kd” value under setting [2] worked out at 9.89 nM.

Consider “CCAUAAAUGAUCCAUUUUUACUACAUGAGGAUCACCCAUGUGCAGGAUAUCGUGAAAGUUAAAUACGAGAAGGGCAAGAACUGC”, for which the “apparent Kd” value stood at 218 nM under setting [1] and 230 nM under setting [2].

Turning to “CUUUUGUGAGGAUAUUAGUAGUAAAUAAAUAAAAUUACUUCUGAGAAGGCACAUGAGGAUCACCCAUGUUCCUC”, the “apparent Kd” value was 30.6 nM under setting [1] and 123 nM under setting [2].

Take “AGCUACGUUUCGUAGCAGCUAGGUGAGGAUAUUCAAAAUUUCACAUGAGGAUCACCCAUGUAUGUGAAGAAGGCGCCUAGAAAG”: the “apparent Kd” value amounted to 7.29 nM under setting [3] and 4.74 nM under setting [4].

Consider “GUGUAGGUAGGAUAUACAUGAGGAUCACCCAUGUGAAUAAGAUAGAAUAAGAUAAAGUGUAGAAGGACUAGUGU”, for which the “apparent Kd” value by setting is: under setting [1], 37 nM; under setting [2], 28.8 nM.

For “CGUUAUGAUAGAGGAUAUGUAAUACAUGAGGAUCACCCAUGUCACAUGGACAUUGUUUCUAAUUUACAGAAGGCUAUCCUUUCG”, the “apparent Kd” value came to 20.3 nM under setting [1] and 16.3 nM under setting [2].

“CGUGCGUCGACAGGAUAUACAGAUUGGCUCCGGUACAUGAGGAUCACCCAUGUAGAAGGGUCACGCACAGUUAGUUCGUUAUUA”: the “apparent Kd” value is 8.52 nM under setting [1] and 37.9 nM under setting [2].

“AAAACACAUGAGGAUCACCCAUGUAUCUGGACCAUAGGAUAUCCGCGCCCAAUAAGGUGUGGAGAAGGGUGAGCCC”: the “apparent Kd” value turned out to be 158 nM under setting [3] and 181 nM under setting [4].

In the case of “CUGACAGUGUAGCGCGUCUAGCCAGAGGAUAUCCACAUGAGGAUCACCCAUGUCAUGUCCUCGCGGGAGAAGGCUGGCUUGGCG”, the “apparent Kd” value runs as follows: under setting [1], 204 nM; under setting [2], 54.3 nM.

On to “UGUUGUAUUACAGGAUAUCUAUGUUUUUUAUUUAGAGAAGGGUAUUCACAUGAGGAUCACCCAUGUAUAUACGAGGAAGUUGUG”, for which the “apparent Kd” value under setting [3] turned out to be 49 nM and the “apparent Kd” value under setting [4] was determined as 49 nM.

For “ACUUACUGAGGAUAUACAUAGAUUUACAUGAGGAUCACCCAUGUUCCUCUAUGUAUAAAUGUAGAAGGCAGAAGUG”, the “apparent Kd” value by setting is: under setting [1], 22.4 nM; under setting [2], 120 nM.

Take “UGGUACUAGGGAGGAUAUGGGAAGAUACAUGAGGAUCACCCAUGUUUAAUAAUGCCGAGAGGCAACUAGAAGGCCCUAGUACCU”: the “apparent Kd” value under setting [3] is 253 nM and the “apparent Kd” value under setting [4] was 13.9 nM.

Turning to “GGUACUCAAAGAGUACCAAUACGAACAUGAGGAUCACCCAUGUAGGAUAUGCUAAAACCGGAGUAGCAGAAGGACAUGUGCCUA”, the “apparent Kd” value by setting is: under setting [1], 15.3 nM; under setting [2], 66.6 nM.

In the case of “UCUUUACAUGAGGAUCACCCAUGUGAGGAUAUGGAUUCGCUGGCCGUAGCCAGUGGAUCCAGAAGGCGCAUGAU”, the “apparent Kd” value runs as follows: under setting [1], 26.6 nM; under setting [2], 48 nM.

Regarding “GCUGUCGUAUGAGGAUAUGGUCACCUUUGGUGACCAGAAGGCAUGUCAAUAGACAUGAGGAUCACCCAUGUAGUAAAGACAGCA”, the “apparent Kd” value came to 391 nM under setting [3] and 39.4 nM under setting [4].

Regarding “UUAAACGGAGGAUAUACAUUUUUUUUAUUAUCCUCAUUAAAACAUGAGGAUCACCCAUGUAGAAGGCCGAAAUU”, the “apparent Kd” value under setting [1] was 79.6 nM and the “apparent Kd” value under setting [2] was 292 nM.
